Data on 11 compounds can be found in ChEMBL document CHEMBL5390271, “Targeting Glial Cells by Organic Anion-Transporting Polypeptide 1C1 (OATP1C1)-Utilizing l-Thyroxine-Derived Prodrugs” (J Med Chem, 2023).

Data set [1] in a line: Drug uptake in mouse Astrocyte cells expressing OATPIC4/5/6 at 100 uM incubated for 30 mins in absence of Na+ ions by liquid scintillation counter analysis. Format: ADME, cell-based. The following applies: 0.5 h. The procedure, abridged:
(§1)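 Mouse primary astrocytes incubated with [3H]-estrone-3-sulfate for 30 min at 37 °C in HBSS at pH 4.5–8.5 (MES or HEPES buffer). At pH 7.4, uptake was also run with choline chloride in place of Na+. Read by liquid scintillation counting and normalized to protein; n = 3 biological replicates.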

Data set [2] in a line: Drug uptake in mouse Astrocyte cells expressing OATPIC4/5/6 at pH 4.5 to 8.5 at 100 uM incubated for 30 mins by liquid scintillation counter analysis. The format is ADME, cell-based. The following applies: pH 4.5, 0.5 h. The procedure, abridged:
as §1

Data set [3] can be described thus: Drug uptake in mouse Astrocyte cells expressing OATPIC4/5/6 at 5 to 400 uM incubated for 30 mins by liquid scintillation counter analysis. Format: ADME, cell-based. The note with it: 0.5 h, dose 5-400 µM. The procedure, abridged:
(§2)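 Primary astrocytes from neonatal (P0–2) C57BL/6JOlaHsd pups, microglia removed at day 7, seeded at 10^4 cells/well 3 days before assay. Substrate added at 5–400 μM in HBSS pH 7.4 for 30 min at 37 °C. [3H]-estrone-3-sulfate measured by liquid scintillation and prodrugs by HPLC; normalized to protein. Km/Vmax fitted by Michaelis–Menten.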

Data set [4] in a line: Drug uptake in mouse Astrocyte cells expressing OATPIC4/5/6 at 100 uM incubated for 30 mins in presence of Na+ ions by liquid scintillation counter analysis. Format: ADME, cell-based. The following applies: 0.5 h. The procedure, abridged:
as §1

Data set [5] is described as follows: Drug uptake in mouse Astrocyte cells expressing OATPIC4/5/6 at 100 uM incubated for 30 mins in presence of naringin by liquid scintillation counter analysis. The format is ADME, cell-based. The following applies: 0.5 h. The procedure, abridged:
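Astrocytes preincubated 10 min with naringin (100 μM), then incubated with substrate (100 μM) plus naringin in HBSS pH 7.4 for 30 min at 37 °C. Uptake normalized to protein and expressed relative to control; one-way ANOVA with Dunnett's test.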

The nature of data set [6]: Drug uptake in JAXC57BL/6 mouse brain at 25 micromol/kg,ip and measured after 30 mins by LC-MS/MS analysis. Format: ADME, tissue-based. The note with it: in vivo, 0.5 h, dose 25 µmol/kg. The procedure, abridged: (§3)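 Male C57BL/6J mice, seven weeks old, given an ip bolus of 25 μmol/kg. Formulation 2.5 mM in saline with 30% Macrogol 15-hydroxystearate and 3% DMSO. Pentobarbital anaesthesia, then transcardial perfusion with ice-cold saline for 1 min. Whole brain (minus cerebellum and pons) taken at 30 min, homogenized in Tris pH 7.4, ACN-precipitated with labetalol internal standard, and quantified by LC–MS/MS in nmol/g.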

Data set [7] in a line: Chemical stability in Tris-HCI buffer at pH 7.4 at 100 uM and measured after 24 hrs by HPLC analysis. The format is physicochemical. The following applies: pH 7.4, 24 h. The procedure, abridged:
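Prodrug (100 μM initial, from 10 mM DMSO stock; 2% DMSO) incubated at 37 °C in 50 mM Tris–HCl pH 7.4 for 24 h. Samples taken at intervals, quenched 1:1 with ACN, analysed by HPLC-UV (230–240 nm). Pseudo-first-order t1/2 taken from the slope of log remaining prodrug vs time.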

A short description of data set [8]: Prodrug conversion in human U-87 MG cells expressing OATPIC1 assessed as OATPIC1 mediated drug release at 100 uM incubated for 30 mins by HPLC analysis. The following applies: u-87mg atcc, 0.5 h. The format is ADME, cell-based. The procedure, abridged: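 U-87MG cells incubated with prodrug at 100 μM for 30 min at 37 °C in HBSS. Released parent drug in cell lysate measured by HPLC and normalized to protein, alongside uptake of the parent drug itself; n = 3–6.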

Data set [9] can be described thus: Drug uptake in human U-87 MG cells expressing OATPIC1 at 100 uM incubated for 30 mins in presence of diclofenac by HPLC analysis. The format is ADME, cell-based. The note with it: u-87mg atcc, 0.5 h. The procedure, abridged:
(§4)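 U-87MG cells preincubated 10 min with diclofenac or flufenamic acid (100 μM), then co-incubated with the compound (100 μM) plus inhibitor in HBSS pH 7.4 for 30 min at 37 °C. Uptake quantified by HPLC, normalized to protein and expressed as % of control. One-way ANOVA with Dunnett's test; n = 3.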

Data set [10] can be described thus: Drug uptake in human U-87 MG cells expressing OATPIC1 assessed as Vmax at 200 uM incubated for 30 mins by Michaelis-Menten analysis. Format: ADME, cell-based. The following applies: u-87mg atcc, 0.5 h. The procedure, abridged:
(§5)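 U-87MG cells seeded at 1 × 10^5/well and used 1 day later. After 10 min preincubation in HBSS pH 7.4 at 37 °C, compounds added at 5–400 μM for 30 min at 37 °C. Cells washed with ice-cold HBSS, lysed in 0.1 M NaOH, acidic-ACN precipitated, analysed by HPLC against a spiked lysate standard curve, and normalized to Bradford protein. Km/Vmax fitted by Michaelis–Menten; n = 3 biological replicates.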

The nature of data set [11]: Drug uptake in human U-87 MG cells expressing OATPIC1 at 100 uM incubated for 30 mins in presence of flufenamic acid by HPLC analysis. The format is ADME, cell-based. The following applies: u-87mg atcc, 0.5 h. The procedure, abridged: as §4
The nature of data set [12]: Drug uptake in human U-87 MG cells expressing OATPIC1 at pH 4.5 to 8.5 at 100 uM incubated for 30 mins by HPLC analysis. The following applies: u-87mg atcc, pH 4.5, 0.5 h. Format: ADME, cell-based. The procedure, abridged: (§6)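 U-87MG cells incubated with T4 for 30 min at 37 °C in HBSS buffered with HEPES (pH 7.4, 8.5) or MES (pH 4.5–6.5). For Na+-free conditions, choline chloride replaced NaCl at pH 7.4. Lysates analysed by HPLC and normalized to protein; mean ± SD, n = 3 biological replicates.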

Data set [13] in a line: Drug uptake in human U-87 MG cells expressing OATPIC1 at 100 uM incubated for 30 mins in absence of Na+ ions by HPLC analysis. Format: ADME, cell-based. The note with it: u-87mg atcc, 0.5 h. The procedure, abridged: as §6
Data set [14] is described as follows: Drug uptake in human U-87 MG cells expressing OATPIC1 at 100 uM incubated for 30 mins in presence of Na+ ions by HPLC analysis. The format is ADME, cell-based. The note with it: u-87mg atcc, 0.5 h. The procedure, abridged:
as §6

The nature of data set [15]: Drug uptake in human U-87 MG cells expressing OATPIC1 at 5 to 400 uM incubated for 30 mins by HPLC analysis. The following applies: u-87mg atcc, 0.5 h, dose 5-400 µM. The format is ADME, cell-based. The procedure, abridged: as §5
A short description of data set [16]: Drug uptake in mouse Astrocyte cells expressing OATPIC4/5/6 assessed as Vmax at 200 uM incubated for 30 mins by Michaelis-Menten analysis. The note with it: 0.5 h. Format: ADME, cell-based. The procedure, abridged:
as §2

Data set [17] is described as follows: Prodrug conversion in JAXC57BL/6 mouse brain assessed as total amount of prodrug and ketoprofen level at 25 micromol/kg,ip and measured after 30 mins by LC-MS/MS analysis. The following applies: in vivo, 0.5 h, dose 25 µmol/kg. Format: ADME, tissue-based. The procedure, abridged: as §3

In the case of `C[C@]12CC[C@@H]3c4ccc(OS(=O)(=O)O)cc4CC[C@H]3[C@@H]1CCC2=O` [ESTRONE SULFURIC ACID], the Drug uptake result in data set [1] is “Active”; in data set [2] it was “Active”; in data set [3], “Active”; in data set [4], “Active”; in data set [5], “Not Active”.
In the case of `CC(C(=O)O)c1cccc(C(=O)c2ccccc2)c1` (racemic) [KETOPROFEN], the Drug uptake in data set [6] came out at 0.22 nmol/g.
Turning to `CC(C(=O)Oc1c(I)cc(C[C@H](N)C(=O)O)cc1I)c1cccc(C(=O)c2ccccc2)c1` (stereo not given in full), the Stability result in [7] was “Stable”. Also, in [8], the Drug metabolism entry is “Metabolite_Detected”. The results for the Drug uptake entry in data set [9], in [11] and in data set [5] were “Active”, “Active” and “Not Active”, respectively. Further, the maximum rate (Vmax) in data set [10] is 1.27 nmol/min/mg.
In the case of `CC(C(=O)Oc1c(I)cc(Oc2c(I)cc(C[C@H](N)C(=O)O)cc2I)cc1I)c1ccc(-c2ccccc2)c(F)c1` (stereo not given in full), the Stability entry in [7] is “Stable”. Also, in [8], the Drug metabolism result is reported as “Metabolite_Detected”. Also, the Drug uptake entry in [9], in data set [11] and in data set [5] was “Not Active” each time.
In the case of `CC(C(=O)Oc1c(I)cc(C[C@H](N)C(=O)O)cc1I)c1ccc(-c2ccccc2)c(F)c1` (stereo not given in full), in data set [7], the Stability entry is “Stable”. Also, in data set [8], the Drug metabolism result is on record as “Metabolite_Detected”. Further, the Drug uptake result in data set [9], in data set [11] and in data set [5] was “Not Active” in each case.
Consider `N[C@@H](Cc1cc(I)c(OC(=O)c2ccccc2O)c(I)c1)C(=O)O`, for which the Stability result in data set [7] is reported as “Stable”. In addition, the Drug metabolism result in data set [8] is on record as “Metabolite_Detected”. For the same compound, the Drug uptake result in [9] is “Active”; in data set [11] it was “Active”; in data set [5] it was “Not Active”.
For `COc1ccc2cc([C@H](C)C(=O)Oc3c(I)cc(C[C@H](N)C(=O)O)cc3I)ccc2c1`, the Stability result in data set [7] is recorded as “Stable”. Moreover, in [8], the Drug metabolism entry is given as “Metabolite_Detected”. The Drug uptake result in data set [9], in data set [11] and in [5] was “Active” in each case.
In the case of `N[C@@H](Cc1cc(I)c(Oc2cc(I)c(OC(=O)c3ccccc3O)c(I)c2)c(I)c1)C(=O)O`, the Stability result in data set [7] was “Stable”. In data set [8], the Drug metabolism result is on record as “Metabolite_Detected”. Also, the Drug uptake entry in data set [9] is on record as “Active”; in data set [11] it was “Active”; in data set [5], “Not Active”.
For the compound `N[C@@H](Cc1cc(I)c(Oc2cc(I)c(O)c(I)c2)c(I)c1)C(=O)O` [LEVOTHYROXINE], the Drug uptake result in data set [12] is “Active”; in data set [13], “Active”; in data set [14], “Active”; in data set [9] it was “Not Active”; in [15] it was “Active”; in data set [11], “Not Active”.
Take `COc1ccc2cc([C@H](C)C(=O)Oc3c(I)cc(Oc4c(I)cc(C[C@H](N)C(=O)O)cc4I)cc3I)ccc2c1`: the Stability result in [7] is given as “Stable”. In addition, the Drug metabolism entry in [8] is listed as “Metabolite_Detected”. In addition, the Drug uptake entry in data set [9] is “Not Active”; in data set [11], “Active”; in data set [5], “Active”.
On to `CC(C(=O)Oc1c(I)cc(Oc2c(I)cc(C[C@H](N)C(=O)O)cc2I)cc1I)c1cccc(C(=O)c2ccccc2)c1` (stereo not given in full), for which the Vmax in [16] amounted to 5.5 nmol/min/mg. Further, the Stability result in data set [7] is “Stable”. The Drug metabolism entry in data set [8] was “Metabolite_Detected”. For the same compound, the Drug uptake entry in [9] is “Not Active”; in [11] it was “Not Active”; in data set [17] it was 0.78 nmol/g; in data set [5], “Not Active”.

For orientation: Vmax means the rate approached at saturating substrate.
